Data reported in ChEMBL document CHEMBL5653611, “A combination of H2A.Z and H4 acetylation recruits Brd2 to chromatin during transcriptional activation” (PLoS Genet, 2012).
Calls of active or inactive are those of the source.

How the values were obtained:
[1] = system: LNCaP; assay: Inhibition of Brd2-PSA protein-protein interaction in DHT stimulated human LNCaP cells at 125 to 250 nM measured for 60 mins by ChIP analysis; format: cell-based; details: dose 125-250 nM
Summary of the method: (§1)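 LNCaP cells held 72 hrs in phenol-red-free RPMI with 5% charcoal-stripped FBS, pretreated with compound, then stimulated with 10 nM DHT (ethanol control). Brd2 occupancy at enhancer and promoter regions measured by ChIP 60 min after stimulation.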

[2] = system: LNCaP; assay: Inhibition of Brd2-KLK2 protein-protein interaction in DHT stimulated human LNCaP cells at 125 to 250 nM measured for 60 mins by ChIP analysis; format: cell-based; details: dose 125-250 nM; summary of the method: as §1
[3] = system: LNCaP; assay: Effect on human LNCaP cells assessed as decrease in KLK2 mRNA expression pretreated with compound for 24 hrs followed by androgen stimulation for 24 hrs by RT-qPCR analysis; format: functional, cell-based; details: dose 125-500 nM
Summary of the method: (§2)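 LNCaP cells grown 72 hrs in phenol-red-free RPMI with 5% charcoal-stripped FBS, pretreated with compound, then stimulated with 10 nM DHT (ethanol vehicle for controls). Transcript levels measured by RT-qPCR.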

[4] = system: LNCaP; assay: Antiproliferative activity against human LNCaP cells for 24 hrs by MTS assay; format: functional, cell-based; details: dose 125-500 nM
Summary of the method: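 LNCaP cells seeded in 96-well plates and grown 24 hrs, then exposed to a range of concentrations (DMSO vehicle control) for 24 hrs. MTS reagent added and absorbance read at 490 nm.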

[5] = system: LNCaP; assay: Effect on DHT stimulated human LNCaP cells assessed as decrease in histone acetylation at 125 to 250 nM measured for 60 mins by ChIP analysis; format: functional, cell-based; details: dose 125-250 nM
[6] = system: LNCaP; assay: Inhibition of Brd2-H2A.Z protein-protein interaction in human LNCaP cells at 125 to 250 nM by Western blotting analysis; format: cell-based; details: dose 125-250 nM
[7] = system: LNCaP; assay: Effect on human LNCaP cells assessed as decrease in PSA mRNA expression pretreated with compound for 24 hrs followed by androgen stimulation for 24 hrs by RT-qPCR analysis; format: functional, cell-based; details: dose 125-500 nM; summary of the method: as §2
[8] = system: HEK-293T; assay: Effect on human 293T cells assessed as increase in histone acetylation at 200 nM for 2 hrs by Western blotting analysis; format: functional, cell-based
Summary of the method: (§3)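 293T cells transfected with Flag-H2A.Z or Flag-H2A (for line 5, co-transfected with YFP-Brd2), treated with 200 nM for 2 hrs (DMSO vehicle) before harvest. Read-out by Western blot of input and of Flag IP of MNase-digested mononucleosomes, overnight at 4°C on M2-agarose.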

[9] = system: HEK-293T; assay: Effect on human 293T cells expressing YFP-Brd2 assessed as increase in protein immunoprecipitated cells at 200 nM for 2 hrs; format: functional, cell-based; summary of the method: as §3
[10] = system: HEK293T; assay: Binding affinity to Brd2-H2A.Z protein-protein interaction in human 293T cells at 200 nM for 2 hrs by Western blotting analysis; format: cell-based; summary of the method: as §3

Cc1sc2c(c1C)C(c1ccc(Cl)cc1)=N[C@@H](CC(=O)OC(C)(C)C)c1nnc(C)n1-2
active: inhibition [1] | inhibition [2] | Activity [3] Dose-Dependent Effect | Activity [4] Dose-Dependent Effect | Activity [5] | inhibition [6] | Activity [7] Dose-Dependent Effect

CC(/C=C/C(=O)NO)=C\[C@@H](C)C(=O)c1ccc(N(C)C)cc1
active: Activity [8] | Activity [9] | Activity [10]
